From ChEMBL document CHEMBL4265879, “Novel, potent, selective and brain penetrant vasopressin 1b receptor antagonists” (Bioorg Med Chem Lett, 2018)

How the values were obtained:
[1] = Intrinsic clearance in human liver microsomes; assay type: ADME, microsome; conditions: read-out: CLH
How it was run: (§1)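 Intrinsic clearance was measured in human and rat liver microsomes, in µL/min/mg. Values are means of at least two experiments.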

[2] = Intrinsic clearance in rat liver microsomes; assay type: ADME, microsome; conditions: read-out: CLH; how it was run: as §1
[3] = molecular target: T1, Vasopressin V1b receptor (Homo sapiens, UniProt P47901); assay: Displacement of [3H]AVP from human vasopressin V1b receptor expressed in CHO cell membranes after 60 mins by TopCount microplate scintillation counting method
T1 sequence (P47901 whole entry): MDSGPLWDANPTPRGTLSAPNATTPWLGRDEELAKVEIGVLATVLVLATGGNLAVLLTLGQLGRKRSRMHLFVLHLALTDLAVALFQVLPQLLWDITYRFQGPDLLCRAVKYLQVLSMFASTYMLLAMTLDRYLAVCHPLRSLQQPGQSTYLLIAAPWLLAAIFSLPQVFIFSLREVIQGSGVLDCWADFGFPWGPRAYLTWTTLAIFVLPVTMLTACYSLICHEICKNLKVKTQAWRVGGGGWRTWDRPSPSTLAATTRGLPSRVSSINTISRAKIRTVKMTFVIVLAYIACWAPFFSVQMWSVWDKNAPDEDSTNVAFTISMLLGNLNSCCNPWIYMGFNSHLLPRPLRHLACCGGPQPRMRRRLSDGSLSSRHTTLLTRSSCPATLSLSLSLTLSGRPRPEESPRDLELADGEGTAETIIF

[4] = molecular target: Cytochrome P450 3A4 (Homo sapiens, UniProt P08684); assay: Inhibition of CYP3A4 in human liver microsomes in presence of NADPH and Luciferin BE 50; assay type: ADME
How it was run: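 CYP3A4 inhibition by co-incubation in human liver microsomes with NADPH and luciferin-BE substrate, with 0.03 mg/mL noted. Result expressed as IC50.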

[5] = organism: Homo sapiens; assay: Selectivity index, ratio of Ki for human oxytocin receptor to Ki for human vasopressin V1b receptor
How it was run: (§2)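 Selectivity was calculated from human receptor Ki values as Ki hOT/Ki hV1b or Ki hV1a/Ki hV1b. Each Ki is the mean of at least two experiments (MSR 2.8).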

[6] = organism: Homo sapiens; assay: Selectivity index, ratio of Ki for human vasopressin V1a receptor to Ki for human vasopressin V1b receptor; how it was run: as §2
[7] = Clearance in rat plasma at 2 mg/kg, iv; assay type: ADME, organism-based
How it was run: (§3)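 Rat PK after a 2 mg/kg intravenous dose. Plasma clearance (L/h/kg), terminal half-life (h) and steady-state volume of distribution (L/kg) were derived.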

[8] = Volume of distribution at steady state in rat at 2 mg/kg, iv; assay type: ADME, organism-based; conditions: in vivo, read-out: Vdss; how it was run: as §3
[9] = Oral bioavailability in rat at 10 mg/kg; assay type: ADME, organism-based; conditions: in vivo
How it was run: (§4)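 Rat oral dosing, at 10 or 5 mg/kg depending on compound. Oral bioavailability (%) was calculated.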

[10] = Elimination half life in rat at 2 mg/kg, iv; assay type: ADME, organism-based; conditions: in vivo, read-out: beta t1/2 (converted); how it was run: as §3
[11] = Ratio of AUC in rat brain to plasma at 10 mg/kg, ip measured after 8 hrs; assay type: ADME, organism-based; conditions: read-out: Ratio AUC
How it was run: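 Rats were dosed 10 mg/kg intraperitoneally. Brain and plasma AUC were taken over an 8 h period, and the brain:plasma ratio was calculated from them.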

[12] = system: Rattus norvegicus; assay: Antidepressant like activity in Sprague-Dawley rat assessed as climbing time at 3 mg/kg, ip administered at 24, 4 and 0.5 hrs prior to test by forced swimming test; assay type: functional
How it was run: (§5)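 Rat forced swim test. Drug given intraperitoneally at 3 mg/kg, dosed 24, 4 and 0.5 h before testing. Floating, swimming and climbing times were scored. Nomifensine served as positive control. Data reported as mean ± SEM.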

[13] = system: Rattus norvegicus; assay: Antidepressant like activity in Sprague-Dawley rat assessed as floating time at 3 mg/kg, ip administered at 24, 4 and 0.5 hrs prior to test by forced swimming test; assay type: functional; how it was run: as §5
[14] = system: Rattus norvegicus; assay: Antidepressant like activity in Sprague-Dawley rat assessed as swimming time at 3 mg/kg, ip administered at 24, 4 and 0.5 hrs prior to test by forced swimming test; assay type: functional; how it was run: as §5
[15] = Oral bioavailability in rat at 5 mg/kg; assay type: ADME, organism-based; conditions: in vivo; how it was run: as §4

Cytochrome P450 3A4, sequence (P08684 whole entry): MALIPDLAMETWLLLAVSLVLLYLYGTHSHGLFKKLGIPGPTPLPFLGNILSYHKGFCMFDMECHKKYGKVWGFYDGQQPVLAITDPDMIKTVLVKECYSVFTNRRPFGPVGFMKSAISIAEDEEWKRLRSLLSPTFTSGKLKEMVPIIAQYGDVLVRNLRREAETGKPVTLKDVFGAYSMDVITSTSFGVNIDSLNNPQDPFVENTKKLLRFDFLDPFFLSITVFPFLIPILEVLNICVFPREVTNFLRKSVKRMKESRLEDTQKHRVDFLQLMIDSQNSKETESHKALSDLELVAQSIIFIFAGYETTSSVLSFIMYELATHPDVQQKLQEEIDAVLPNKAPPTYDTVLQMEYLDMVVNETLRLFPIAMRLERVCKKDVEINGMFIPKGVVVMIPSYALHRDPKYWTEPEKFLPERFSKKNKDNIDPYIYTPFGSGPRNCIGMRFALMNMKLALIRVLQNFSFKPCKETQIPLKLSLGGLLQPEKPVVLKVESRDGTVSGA

Structure (SMILES) | microsomal CLint [1] | microsomal CLint [2] | Ki [3] | Ratio Ki [5] | Ratio Ki [6] | other results
CCOc1nc(Cl)ccc1C1(N2CCN(c3ccnc(C)c3)CC2)C(=O)N(S(=O)(=O)c2ccc(OC)cn2)c2ccc(C#N)cc21 (racemic) [listing 1 of 2 here] | – | – | 0.0013 µM | – | – | IC50 [4]: 1.2 µM
COc1ccccc1C1(N2CCN(c3cccnc3)CC2)C(=O)N(S(=O)(=O)c2cccc3cccnc23)c2ccc(Cl)cc21 (stereo not given) | 360 µL/min/mg | 359 µL/min/mg | 0.008 µM | 10 | 3 | –
COc1ncccc1C1(N2CCN(c3cccnc3)CC2)C(=O)N(S(=O)(=O)c2cccc3cccnc23)c2ccc(Cl)cc21 (stereo not given) | 554 µL/min/mg | 156 µL/min/mg | 0.0152 µM | 2 | 0.5 | –
CCOc1nc(Cl)ccc1C1(N2CCN(c3ccnc(C)c3)CC2)C(=O)N(S(=O)(=O)c2ccc(OC)cn2)c2ccc(C#N)cc21 (racemic) [listing 2 of 2 here] | – | – | – | 69 | 125 | –
COc1ccc(S(=O)(=O)N2C(=O)C(c3cccnc3OC)(N3CCN(c4cccnc4)C(=O)C3)c3cc(Cl)ccc32)c(OC)c1 (stereo not given) | 196 µL/min/mg | 291 µL/min/mg | 0.082 µM | – | 1 | –
COc1ccc(S(=O)(=O)N2C(=O)C(c3ccccc3OC)(N3CCN(c4cccnc4)CC3)c3cc(Cl)ccc32)c(OC)c1 (stereo not given) | 41 µL/min/mg | 348 µL/min/mg | 0.018 µM | 0.9 | 0.8 | –
COc1ccc(S(=O)(=O)N2C(=O)C(c3ccccc3OC)(N3CCN(c4cccnc4)CC3)c3cc(Cl)ccc32)cc1 (stereo not given) | – | – | 0.104 µM | – | – | –
COc1ccccc1C1(N2CCN(c3cccnc3)CC2)C(=O)N(S(=O)(=O)c2ccccc2OC)c2ccc(Cl)cc21 (stereo not given) | 93 µL/min/mg | 442 µL/min/mg | 0.047 µM | – | – | –
COc1ccc(S(=O)(=O)N2C(=O)C(c3cccnc3OC)(N3CCN(C)C(=O)[C@H]3C)c3cc(Cl)ccc32)c(OC)c1 (stereo not given in full) | 51 µL/min/mg | 78 µL/min/mg | 0.041 µM | – | 1 | –
COc1ccc(S(=O)(=O)N2C(=O)C(c3cccnc3OC)(N3CCN(C)C(=O)C3)c3cc(Cl)ccc32)c(OC)c1 (stereo not given) | 99 µL/min/mg | 113 µL/min/mg | 0.192 µM | – | – | –
COc1ccc(S(=O)(=O)N2C(=O)C(c3cccnc3OC)(N3CCNC(=O)C3)c3cc(Cl)ccc32)c(OC)c1 (stereo not given) | – | – | 1.34 µM | – | – | –
COc1ccc(S(=O)(=O)N2C(=O)C(c3cccnc3OC)(N3CCN(c4cccnc4)CC3)c3cc(Cl)ccc32)c(OC)c1 (stereo not given) | 19 µL/min/mg | 84 µL/min/mg | 0.045 µM | – | 0.1 | –
COc1ncccc1C1(N2CCN(c3cccnc3)CC2)C(=O)N(S(=O)(=O)c2cccc3cccnc23)c2ccc(C#N)cc21 (stereo not given) | 326 µL/min/mg | 113 µL/min/mg | 0.0302 µM | 3 | 0.9 | –
COc1ccccc1C1(N2CCN(c3cccnc3)CC2)C(=O)N(S(=O)(=O)c2ccccc2)c2ccc(Cl)cc21 (stereo not given) | – | – | 0.233 µM | – | – | –
CCOc1nc(Cl)ccc1C1(N2CCN(c3ccnc(C)c3)CC2)C(=O)N(S(=O)(=O)c2ccc(OC)cn2)c2ccc(C#N)cc21 (single isomer, unassigned; (+)) [listing 1 of 2 here] | – | – | – | 65 | 78 | –
CCOc1nc(Cl)ccc1C1(N2CCN(c3ccnc(C)c3)CC2)C(=O)N(S(=O)(=O)c2ccc(OC)cn2)c2ccc(C#N)cc21 (single isomer, unassigned; (+)) [listing 2 of 2 here] | 7 µL/min/mg | 22 µL/min/mg | 0.0009 µM | – | – | IC50 [4]: 2 µM; clearance [7]: 15 mL/min/kg; bioavailability [15]: 37%; Vd [8]: 12 L/kg; half-life [10]: > 6 h; Kp at 8 h [11]: 1

Now from value to compound, other results behind:

microsomal CLint [1] | microsomal CLint [2] | Ki [3] | Ratio Ki [5] | Ratio Ki [6] | Structure (SMILES) | other results
77 µL/min/mg | 168 µL/min/mg | 0.084 µM | – | – | CCOc1ncccc1C1(N2CCN(c3ccncc3)CC2)C(=O)N(S(=O)(=O)c2ccc(OC)cc2OC)c2ccc(C#N)cc21 (stereo not given) | –
43 µL/min/mg | 296 µL/min/mg | 0.0585 µM | – | – | COc1ccc(S(=O)(=O)N2C(=O)C(c3ccccc3OC)(N3CCN(c4ccncc4)CC3)c3cc(C#N)ccc32)c(OC)c1 (stereo not given) | –
50 µL/min/mg | 58 µL/min/mg | 0.013 µM | 2 | 2 | COc1ccc(S(=O)(=O)N2C(=O)C(c3cc(OC)ccc3OC)(N3CCN(c4ccncc4)CC3)c3cc(C#N)ccc32)c(OC)c1 (stereo not given) | –
23 µL/min/mg | – | 0.045 µM | – | – | CCOc1nc(Cl)ccc1C1(N2CCN(c3ccncc3)CC2)C(=O)N(S(=O)(=O)c2ccc(OC)cc2OC)c2ccc(C#N)cc21 (stereo not given) | –
39 µL/min/mg | 63 µL/min/mg | 0.0011 µM | 201 | 325 | CCOc1nc(Cl)ccc1C1(N2CCN(c3ccncc3)CC2)C(=O)N(S(=O)(=O)c2ccc(OC)cn2)c2ccc(C#N)cc21 (stereo not given) | IC50 [4]: 0.1 µM
63 µL/min/mg | 34 µL/min/mg | 0.01 µM | 3 | 34 | CCOc1cc(OC)ccc1C1(N2CCN(c3ccncc3)CC2)C(=O)N(S(=O)(=O)c2ccc(OC)cc2OC)c2ccc(C#N)cc21 (stereo not given) | –
45 µL/min/mg | 290 µL/min/mg | 0.002 µM | 230 | 216 | CCOc1ccc(OC)cc1C1(N2CCN(c3ccncc3)CC2)C(=O)N(S(=O)(=O)c2ccc(OC)cn2)c2ccc(C#N)cc21 (stereo not given) | –
93 µL/min/mg | 118 µL/min/mg | 0.032 µM | 15 | – | CCOc1ccc(OC)cc1C1(N2CCN(c3ccncc3)CC2)C(=O)N(S(=O)(=O)c2ccc(OC)cc2)c2ccc(C#N)cc21 (stereo not given) | –
23 µL/min/mg | 41 µL/min/mg | 0.021 µM | 6 | 21 | CCOc1ccc(OC)cc1C1(N2CCN(c3ccncc3)CC2)C(=O)N(S(=O)(=O)c2ccc(OC)cc2OC)c2ccc(C#N)cc21 (stereo not given) | clearance [7]: 11.7 mL/min/kg; Vd [8]: 2.9 L/kg; bioavailability [9]: 22%; half-life [10]: 3.4 h; Kp at 8 h [11]: 1.1
131 µL/min/mg | 119 µL/min/mg | 0.009 µM | 21 | 39 | CCOc1ccc(OC)cc1C1(N2CCN(c3ccncc3)CC2)C(=O)N(S(=O)(=O)c2ccc(F)c3cccnc23)c2ccc(C#N)cc21 (stereo not given) | –
33 µL/min/mg | 15 µL/min/mg | 0.002 µM | 4 | 84 | CCOc1ccc(OC)cc1C1(N2CCN(c3ccncc3)CC2)C(=O)N(S(=O)(=O)c2ccc(OC)c3cccnc23)c2ccc(C#N)cc21 (stereo not given) | –
170 µL/min/mg | 210 µL/min/mg | 0.005 µM | 34 | 79 | CCOc1ccc(OC)cc1C1(N2CCN(c3ccncc3)CC2)C(=O)N(S(=O)(=O)c2cccc3cccnc23)c2ccc(C#N)cc21 (stereo not given) | Time [12]: 125.69 s; clearance [7]: 46.7 mL/min/kg; Vd [8]: 10 L/kg; bioavailability [9]: 18%; half-life [10]: 2.4 h; Time [13]: 159.15 s; Kp at 8 h [11]: 1.4; Time [14]: 12.46 s
43 µL/min/mg | 83 µL/min/mg | 0.036 µM | – | – | CCOc1ccccc1C1(N2CCN(c3ccncc3)CC2)C(=O)N(S(=O)(=O)c2ccc(OC)cc2OC)c2ccc(C#N)cc21 (stereo not given) | –
